Hits are enriched below; roughly 2.9% of the tested compounds scored in any of these assays.
PRMT1 FP inh: blocks human protein arginine methyltransferase 1. Q99873. recombinant PRMT1, activity-based probe fluorescence polarization. inhibition, % at 2.79 µM. 370,000 tested, 1.3% active. AID 652257;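 active = inhibition above about 21% made by adding two undisclosed values, limit read from the data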
Target sequence (Q99873 whole entry, looked up): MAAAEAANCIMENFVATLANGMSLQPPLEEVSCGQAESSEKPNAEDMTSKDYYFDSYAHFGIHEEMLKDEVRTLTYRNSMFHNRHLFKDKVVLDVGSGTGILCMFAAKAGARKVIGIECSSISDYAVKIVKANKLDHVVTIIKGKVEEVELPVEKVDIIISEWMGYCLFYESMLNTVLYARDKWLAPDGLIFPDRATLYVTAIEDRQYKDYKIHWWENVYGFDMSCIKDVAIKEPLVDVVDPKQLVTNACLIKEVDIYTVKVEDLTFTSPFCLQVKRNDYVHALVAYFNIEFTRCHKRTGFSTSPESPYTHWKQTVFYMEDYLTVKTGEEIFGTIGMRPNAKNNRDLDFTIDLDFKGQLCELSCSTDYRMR
ABHD5-PLIN5 inh: blocks binding of human ABHD5 to perilipin-5; 360,000 tested, 0.78% active; Split G. princeps luciferase complementation, luminescence, 4 h; AID 602281; inhibition, % at 4 µM; Q00G26+Q8WTS1;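 active = inhibition above the mean inhibition across every tested compound plus 3 SD, cut at about 22% in these data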
APOBEC3A inh: inhibitors of human APOBEC3A DNA deaminase. P31941. recombinant A3A, FAM/TAMRA ssDNA deamination fluorescence. inhibition, % at 20 µM. 330,000 tested, 0.41% active. AID 493011;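 active = at least 40% inhibition at 20 µM here, with at most 30% in a related deaminase screen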
Target sequence (P31941 whole entry, looked up): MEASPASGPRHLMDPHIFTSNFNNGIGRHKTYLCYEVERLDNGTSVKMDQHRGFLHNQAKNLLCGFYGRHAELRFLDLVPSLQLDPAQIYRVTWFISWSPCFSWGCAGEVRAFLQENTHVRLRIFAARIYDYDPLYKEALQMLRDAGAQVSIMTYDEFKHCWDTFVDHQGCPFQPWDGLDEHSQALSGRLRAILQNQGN
core dimer inh: HCV core protein dimerization inhibition. AID 1899. inhibition, % at 5 µM. 300,000 tested, 0.33% active. TR-FRET GST/Flag-core106 dimerization, 1536-well;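 active = inhibition above the mean of all tested compounds plus 3 SD, set per screening campaign, cut at about 45% in these data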
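Material: GST/Flag-tagged HCV core106 proteins. Incubation: 4 h, 22.5 °C incubation. Read-out basis: inhibition (%) from 671 over 617 nm ratio. Measured by: TR-FRET, excitation 340 nm, emission 617 and 671 nm.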
HCV NS3 hel inh: inhibitors of Hepatitis C virus NS3 helicase; 290,000 tested, 0.56% active; inhibition, % at 10.9 µM; AID 1800; NS3 helicase DNA unwinding, Cy5 molecular beacon fluorescence;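 active = inhibition above the mean of all tested compounds plus 3 SD, set per campaign, cut at about 35% in these data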
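System: HCV NS3 helicase fragment; control set: DMSO and thioflavine S; technique: Cy5 fluorescence at 0 and 60 min, beacon hairpin quenching; reagent: beacon DNA duplex substrate plus ATP; replicates: singlicate; schedule: 1 h reaction at 25 °C, ATP-initiated; medium: MOPS buffer pH 6.5 with MgCl2, DTT, Tween20, BSA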
A3G deaminase: inhibitors of human APOBEC3G DNA deaminase | Q9HC16 | recombinant A3G, ssDNA deamination FAM/TAMRA fluorescence | inhibition, % at 20 µM | 330,000 tested, 0.28% active | AID 493012;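 active = inhibition of at least 40% at 20 µM, with no more than 30% in the related APOBEC3A deaminase screen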
NS3 helicase cf: confirmation of Hepatitis C virus NS3 helicase inhibitors | shares compounds with HCV NS3 hel inh | NS3 helicase DNA unwinding, Cy5 molecular beacon fluorescence | inhibition, % at 10.9 µM | 1,600 tested, 31% active | AID 1943;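 active = inhibition above the mean of all tested compounds plus 3 SD, cutoff set per campaign, cut at about 36% in these data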
DNA FID counter: displaces DNA intercalator in HCV helicase counter-screen | inhibition, % at 7.9 µM | 1,600 tested, 4% active | DNA fluorescent intercalator displacement, fluorescence | shares compounds with HCV NS3 hel inh; in the data active = inhibition above about 37%;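 also: higher means more displacement of ethidium bromide from the DNA hairpin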
FID counter DR: displaces fluorescent intercalator from DNA, HCV helicase counter-screen | 120 tested, under 10 active | fluorescent intercalator displacement from DNA, fluorescence | shares compounds with HCV NS3 hel inh | IC50, µM
APOBEC3A confirm: APOBEC3A (human) deaminase inhibition, confirmed; shares compounds with APOBEC3A inh; recombinant A3A, ssDNA deaminase UDG fluorescence assay; inhibition, % at 20 µM; 1,400 tested, 63% active; AID 493151;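 active = inhibition reaching a set limit, 80% of the first screen's cutoff, at 20 µM in any replicate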
UDG A3A counter: UDG inhibition in APOBEC3A counter-screen; shares compounds with APOBEC3A inh; 1,000 tested, under 10 active; inhibition, % at 20 µM; UDG counterscreen, FAM/TAMRA uracil oligo fluorescence
A3G conf: confirmation of human APOBEC3G DNA deaminase inhibitors; shares compounds with A3G deaminase; recombinant A3G ssDNA deaminase, UDG/FAM-TAMRA fluorescence; inhibition, % at 20 µM; 890 tested, 72% active; AID 493152;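 active = inhibition reaching a set limit in any replicate at 20 µM, the limit being 80% of the first screen's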
UDG A3G counter: counter-screen for APOBEC3G inhibitors: E. coli UDG. UDG counterscreen, FAM/TAMRA oligo fluorescence. shares compounds with A3G deaminase. 710 tested, under 10 active. inhibition, % at 20 µM;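 active = compounds giving 40% or more inhibition at 20 µM in any one of the three replicates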;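 also: inhibitors lower the FAM signal released by uracil excision and alkaline cleavage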
ABHD5-PLIN5 conf: confirmation of human ABHD5-PLIN5 interaction inhibitors; inhibition, % at 4 µM; 2,200 tested, 67% active; shares compounds with ABHD5-PLIN5 inh; AID 651612; biochemical ABHD5-PLIN5 interaction, luminescence; in the data active = inhibition above about 23%
HNF4 split-luc: counter-screen for ABHD5-PLIN5 inhibitors: HNF4 split-luciferase. 2,200 tested, 77% active. inhibition, % at 4 µM. HNF4 dimerization, luminescence, biochemical. shares compounds with ABHD5-PLIN5 inh;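 active = mean inhibition across replicate wells exceeding the computed hit threshold, cut at about 13% in these data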;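 also: light from luciferase halves that rejoin when HNF4 fusion proteins dimerize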
PRMT1 inh conf: confirmation of human PRMT1 inhibitors. shares compounds with PRMT1 FP inh. recombinant His-PRMT1, activity-based probe fluorescence polarization. inhibition, % at 2.79 µM. 3,300 tested, 42% active. AID 687036;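 active = mean inhibition across replicates above the hit cutoff derived for the earlier primary screen, cut at about 22% in these data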
Numbers stand for hits; - = inactive; . = no result shown. Unless noted, no rule for the calls is given here.

SMILES	PRMT1 FP inh	ABHD5-PLIN5 inh	APOBEC3A inh	core dimer inh	HCV NS3 hel inh	A3G deaminase	NS3 helicase cf	DNA FID counter	PRMT1 inh conf	others
Cc1cccc(N=C2NC(=O)/C(=C/C=C/c3ccco3)S2)c1C	29	-	.	59	45	.	88	-	31	FID counter DR=-
CN(C)CCNC(=O)C(c1ccccc1)c1ccccc1	-	-	-	-	-	-	.	.	.
COc1ccc(NC(=O)c2sc3nc(-c4cccnc4)ccc3c2N)cc1	-	-	-	-	-	-	.	.	.
CCCCC(=O)Nc1cccc(NC(=O)c2cccc(Br)c2)c1	-	-	-	-	-	-	.	.	.
COc1ccc(S(=O)(=O)/N=C2/NC(=O)/C(=C/c3ccco3)S2)cc1	47	-	46	-	37	-	78	-	-	FID counter DR=-;APOBEC3A confirm=24;UDG A3A counter=-
Cc1ccc(OC(=O)COc2ccccc2)c(-n2nc3ccccc3n2)c1	-	-	-	-	-	-	.	.	.
Nc1c(C(=O)NCC2CCCO2)sc2nc3c(c(-c4ccco4)c12)CC/C3=C\c1ccco1 (stereo not drawn)	35.6	-	.	.	50.6	.	88.4	-	47.4	FID counter DR=-
COc1ccc(CC(=O)Nc2ccccc2C(F)(F)F)cc1S(=O)(=O)N1CCOCC1	-	-	.	.	.	.	.	.	.
O=C(Nc1ccccc1)c1cc(C2COCCN2C(=O)CCCc2ccccc2)on1 (stereo not drawn)	-	-	.	.	.	.	.	.	.
O=C(CNCC(=O)Nc1ccc(F)c(F)c1F)Nc1ccc(F)c(F)c1F	-	-	-	-	-	-	.	.	.
Cc1nnc(SCC2=C(C(=O)O)N3C(=O)C(NC(=O)C(C)n4nc(C(F)(F)F)cc4C)C3SC2)s1 (stereo not drawn)	28.5	-	-	-	39.9	-	-	-	-
O=C(N/N=C\C=C\c1ccc2c(c1)OCO2)c1ccc(F)cc1	-	-	-	-	-	-	.	.	.
Cc1c(C(=O)OCC(C)C)[nH]c2c1C(=O)CC(c1ccco1)C2 (stereo not drawn)	31.0	28.0	-	46.9	37.0	-	-	-	-	ABHD5-PLIN5 conf=-;HNF4 split-luc=-
O=C(O)CC(C(=O)O)N1C(=O)/C(=C/c2ccc(-c3nc4ccccc4s3)o2)SC1=S (stereo not drawn)	55	-	-	-	67	-	67	-	-
Cc1c(C(=O)OC2CCCC2)[nH]c2c1C(=O)CC(c1ccco1)C2 (stereo not drawn)	-	-	-	-	-	-	.	.	.
O=C(COC(=O)c1ccc(F)c(S(=O)(=O)N2CCOCC2)c1)NC1CC1	-	-	-	.	.	-	.	.	.
CSc1ccc(C2C(C(=O)c3ccco3)=C(O)C(=O)N2c2nnc(SC)s2)cc1 (stereo not drawn)	65.3	-	-	-	38.8	-	89.1	-	33.9	FID counter DR=-
CC1(C)ON=C(c2ccc(C(F)(F)F)cc2)NC1=O	-	-	.	.	.	.	.	.	.
Nc1ccc(O)cc1C(=O)OCC(=O)c1ccc(C2CCCCC2)cc1	29.3	-	.	-	59.1	.	-	-	-
Cc1cc2nc(-c3ccc(SCC(=O)NC(C)C)nc3)[nH]c2cc1C	.	.	-	-	-	-	.	.	.
COc1ccccc1OCC(=O)N/N=C/C=C/c1ccc([N+](=O)[O-])o1	24.8	-	44.6	-	46.2	-	-	-	-	APOBEC3A confirm=19.0;UDG A3A counter=-
CCC1Nc2ncnc(N3CCc4ccccc4C3)c2N(Cc2ccc(Br)cc2)C1=O (stereo not drawn)	.	-	.	.	.	.	.	.	.
COC(=O)c1ccccc1S(=O)(=O)N1CCC(C(=O)OC(C)C(=O)N(C)Cc2ccccc2)CC1 (stereo not drawn)	-	-	.	.	.	.	.	.	.
O=[N+]([O-])c1ccc(C(=S)N2CCCC2)cc1	-	-	-	-	-	-	.	.	.
Cc1nnc(N2C(=O)C(O)=C(C(=O)c3ccco3)C2c2ccc(C(C)(C)C)cc2)s1 (stereo not drawn)	-	-	-	-	-	-	.	.	.
SMILES	PRMT1 FP inh	ABHD5-PLIN5 inh	APOBEC3A inh	core dimer inh	HCV NS3 hel inh	A3G deaminase	NS3 helicase cf	DNA FID counter	PRMT1 inh conf	others
O=C(CC1SC(=O)N(c2ccccc2)C1=O)Nc1ccc(Br)cc1 (stereo not drawn)	32	-	-	-	37	-	-	-	102
CN(C(=O)COC(=O)CCc1c[nH]c2ccccc12)c1ccccc1	-	-	-	-	.	-	.	.	.
COc1ccccc1CCC[C@@H](CCS(=O)(=O)C(C)C)CC1CCCCC1	-	.	.	.	.	.	.	.	.
Cc1cc2cc(C(c3nnnn3Cc3ccco3)N3CCc4ccccc4C3)c(=O)[nH]c2cc1C (stereo not drawn)	69	-	-	-	39	-	64	-	66	FID counter DR=-
COc1cc2cc3c(N)c(C(=O)Nc4sc(C)c(C)c4C#N)sc3nc2cc1OC	27.0	-	-	-	36.9	47.8	49.9	-	-	FID counter DR=-;A3G conf=26.6;UDG A3G counter=-
CCS(=O)(=O)C1=NN2C(=N)/C(=C\c3ccc(SCc4ccco4)o3)C(=O)N=C2S1	29.6	-	.	.	36.7	.	65.4	-	-
CNc1ccc(Br)cc(C(=O)/C=C/c2cccc(Cl)c2Cl)c1=O	25	-	.	.	37	.	68	-	-	FID counter DR=-

Compound activity (PubChem)
